Assay outcomes: PubChem BioAssay, several laboratories
Sampled rows, rich in hits. Any-hit rate of the full collection: about 1.1%.
Arrestin-AP2 inh: blocks beta-arrestin peptide binding to AP2 adaptin; inhibition, % at 10 µM; hit rate 0.31% among 340,000; FITC-arrestin peptide / GST-AP2 beads, flow cytometry; AP2 beta2 appendage carries R879A mutation;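 active = inhibition above a set limit, near 3 SD of compounds lacking own fluorescence, cut at about 54% in these data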;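 note: plate controls were DMSO wells for no effect and 5 µM unlabelled arrestin peptide for full effect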
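System: GST-AP2 R879A bound to glutathione beads, E. coli-expressed. Also added: 50 nM FITC-arrestin peptide. Schedule: compound with beads 12 min RT, then probe 1 h RT. Signal: bead flow cytometry, FITC channel. Read-out basis: percent response.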
JMJD2C inh: blocks human GASC-1 demethylase activity. Q9H3R0. GST-JMJD2C(1-420) H3K9me3 demethylation, DELFIA europium. inhibition, % at 2.35 µM. hit rate 0.069% among 330,000;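 active = more than half of a compound's replicate wells show inhibition beyond 50%, single wells judged on their own value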;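 note: signal counts dimethyl H3K9 product captured on neutravidin plate; 0% = median of DMSO wells and 100% = 0.3 times that DMSO median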
Target sequence (Q9H3R0 1-420 limits assumed): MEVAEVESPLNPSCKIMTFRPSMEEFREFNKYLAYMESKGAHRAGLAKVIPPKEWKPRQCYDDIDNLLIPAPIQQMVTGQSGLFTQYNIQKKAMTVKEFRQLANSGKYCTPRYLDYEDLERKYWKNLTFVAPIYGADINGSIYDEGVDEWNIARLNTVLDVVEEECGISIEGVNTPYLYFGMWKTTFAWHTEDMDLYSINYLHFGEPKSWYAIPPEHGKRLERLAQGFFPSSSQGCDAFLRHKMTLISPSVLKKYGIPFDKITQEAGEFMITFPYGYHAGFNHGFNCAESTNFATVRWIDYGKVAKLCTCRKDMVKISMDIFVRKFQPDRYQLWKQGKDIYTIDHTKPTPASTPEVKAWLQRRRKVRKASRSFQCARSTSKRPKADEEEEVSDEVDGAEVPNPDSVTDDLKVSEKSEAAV
SENP1 inh: inhibitors of human SENP1 SUMO protease catalytic domain | inhibition, % at 10 µM | hit rate 0.21% among 360,000 | Q9P0U3 | recombinant SENP1 catalytic domain, CyPet-SUMO1-YPet FRET cleavage;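 active = inhibition at least 30% at 10 µM, raw YFP signal under a set limit, fluorescence ratio 0.5 to 1.5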;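 note: 0% = enzyme with DMSO and 100% = no enzyme wells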
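Test system: hSENP1 catalytic domain, recombinant; Amount: 20 pM final SENP1 enzyme; Medium: Tris pH 8 buffer plus EDTA, NaCl, BME, BSA, NP40, catalase; Schedule: 50 min enzyme reaction, room temperature, light-protected; Technique: FRET fluorescence in CFP and YFP emission channels; Controls: no-enzyme wells low, DMSO-plus-enzyme wells high control.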
FAS-TE inh: FAS thioesterase (human) inhibition; P49327; recombinant FAS-TE, OMFH fluorogenic substrate, fluorescence endpoint; inhibition, % at 15 µM; hit rate 0.67% among 360,000; AID 602261;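 active = compounds whose normalised, plate-corrected inhibition of enzyme fluorescence in the single-dose primary screen is 50% or more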;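 note: 0% = DMSO with enzyme and 100% = substrate without enzyme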
FAS-TE inh conf: confirmation of human fatty acid synthase thioesterase inhibitors; shares compounds with FAS-TE inh; recombinant FAS-TE, OMFH fluorogenic substrate, fluorescence; inhibition, % at 15 µM; hit rate 45% among 2,300;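 active = compounds inhibiting the enzyme by at least 50% at 15 µM in any one of the replicates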;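 note: 0% = enzyme with DMSO only and 100% = wells lacking enzyme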
* hit, by the source's call.

`COc1ccc([N+](=O)[O-])cc1NC(=O)Cc1ccc(Cl)cc1` gave Arrestin-AP2 inh 27.9, JMJD2C inh 11.5, SENP1 inh 1.9, FAS-TE inh 80.6* and FAS-TE inh conf 38.2.
For CCOC(=O)[C@H]1[C@H]2COc3ccc(Br)cc3[C@@H]2N2C(=O)c3ccc(Cl)cc3NC(=O)[C@@]12C the results were Arrestin-AP2 inh 1.6, JMJD2C inh -6.2, SENP1 inh 1.5, FAS-TE inh 78.4* and FAS-TE inh conf 28.5.
For Cc1ccc(S(=O)(=O)N2[C@@H](c3ccc(C(C)(C)C)cc3)C(C(=O)O)=CC[C@H]2c2ccc(Cl)c(Cl)c2)cc1 the results were Arrestin-AP2 inh 3.2, SENP1 inh -0.8, FAS-TE inh 55.1* and FAS-TE inh conf 32.6.
COc1ccc(NC(=O)COC(=O)c2cc([N+](=O)[O-])ccc2N2CCOCC2)cc1 was read as Arrestin-AP2 inh 2.1, JMJD2C inh -2.1, SENP1 inh -1.3, FAS-TE inh 79.5* and FAS-TE inh conf 60.4*.
O=C(Oc1ccccc1C(=O)N1CCOCC1)c1ccc(F)cc1 was read as Arrestin-AP2 inh 25.3, SENP1 inh 1.9 and FAS-TE inh -0.2.
`O=C(N/N=C/c1ccco1)/C(=C/c1cccc([N+](=O)[O-])c1)NC(=O)c1ccccc1` gave Arrestin-AP2 inh -11.6, JMJD2C inh -1.3, SENP1 inh 1.3 and FAS-TE inh 47.8.
COc1cccc2c1SCc1ccccc1C2CC(N)=O (stereo not given) was read as Arrestin-AP2 inh -11.5, JMJD2C inh -10.1, SENP1 inh -0.6 and FAS-TE inh -7.0.
For COc1ccc2c(c1)C(=O)N1[C@H]3c4cc(C)ccc4OC[C@@H]3[C@H](c3ccccc3)[C@]1(C)C(=O)N2 the results were Arrestin-AP2 inh -1.3, JMJD2C inh -3.1, SENP1 inh -0.6, FAS-TE inh 73.3* and FAS-TE inh conf 35.2.
Screening O=C(Nc1ccc2c(c1)OCCO2)C(c1ccnc2ccccc12)N1CCN(c2ccc(C(F)(F)F)cn2)CC1 (stereo not given) returned SENP1 inh 0.0, FAS-TE inh 92.1* and FAS-TE inh conf 33.0.
For O=C(NC1CCCCC1)C1CC(=O)N(c2cccc([N+](=O)[O-])c2)C1 (stereo not given) the results were Arrestin-AP2 inh 1.3, JMJD2C inh -1.1, SENP1 inh -1.2, FAS-TE inh 79.7* and FAS-TE inh conf 84.1*.
O=C(C1=C(O)C(=O)N(CCCn2ccnc2)C1c1ccccc1)c1ccco1 (stereo not given) was read as Arrestin-AP2 inh 35.2, JMJD2C inh -23.2, SENP1 inh 0.9 and FAS-TE inh -4.8.
`Cc1ccc(S(=O)(=O)/C(C#N)=C/c2c(N3CCCCC3)nc3ccccn3c2=O)cc1` gave Arrestin-AP2 inh 37.2, JMJD2C inh 8.2, SENP1 inh -33.3, FAS-TE inh 62.3* and FAS-TE inh conf 36.2.
`Cc1ccc2c(c1)[C@H]1[C@H](CO2)[C@H](c2ccccc2)[C@]2(C)C(=O)NCC(=O)N12` gave Arrestin-AP2 inh 0.4, JMJD2C inh -2.2, SENP1 inh 0.4 and FAS-TE inh -10.7.
For CCOC1=C2CN(S(=O)(=O)c3ccc(C)cc3)[C@@H](c3ccc(CC)cc3)C[C@H]2[C@H]2C(=O)N(c3ccccc3)C(=O)[C@H]2C1 the results were SENP1 inh -2.5, FAS-TE inh 71.8* and FAS-TE inh conf 30.6.
`Cc1nc(N2CCCCC2)c2c(-c3cccs3)csc2n1` gave Arrestin-AP2 inh 24.7, JMJD2C inh 0.1, SENP1 inh -18.5 and FAS-TE inh 18.9.
Cc1ccc2c(c1)[C@H]1[C@H](CO2)[C@H](c2ccccc2)[C@]2(C)C(=O)Nc3cc(F)ccc3C(=O)N12 was read as Arrestin-AP2 inh -4.2, SENP1 inh 0.6, FAS-TE inh 54.0* and FAS-TE inh conf 20.6.
`Cc1[nH]n(-c2ccc(Cl)cc2)c(=O)c1C=Nc1ccc(S(=O)(=O)N2CCOCC2)cc1` gave Arrestin-AP2 inh 38.2, JMJD2C inh -2.1, SENP1 inh 0.7, FAS-TE inh 63.2* and FAS-TE inh conf 16.1.
Screening O=C(NN1C(=O)C2C3c4ccccc4C(c4ccccc43)[C@@H]2C1=O)c1ccccc1 (stereo not given in full) returned Arrestin-AP2 inh -2.5, JMJD2C inh -19.8, SENP1 inh -1.9 and FAS-TE inh -11.8.
